Assay outcomes as filed in PubChem.
Shown are actives, neighbours in structure and some others; about 4.7% of the full set was active somewhere.
MPTP inh: mitochondrial permeability transition pore inhibitors, primary screen, biochemical, isolated mouse mitochondria, absorbance | inhibition, % at 10 µM | Ca2+ swelling absorbance, 30 min | actives 1.4% (n = 360,000) | AID 602449, 2012;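 active = inhibition of 50% or more, scaled per plate between neutral and stimulator controls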;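 also: 0% = DMSO wells given calcium and 100% = 1 mM EGTA wells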
ADAM17 inh: ADAM17 inhibitors, primary screen, biochemical, QFRET. recombinant ADAM17, EDANS/DABCYL FRET peptide cleavage. inhibition, % at 6.95 µM. actives 0.83% (n = 370,000);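 active = inhibition above the mean of compounds lying between control limits plus 3 SD, set per campaign, cut at about 8.5% in these data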;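 also: 0% = DMSO-only wells as the low control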
Target sequence (P78536 215-824 limits assumed): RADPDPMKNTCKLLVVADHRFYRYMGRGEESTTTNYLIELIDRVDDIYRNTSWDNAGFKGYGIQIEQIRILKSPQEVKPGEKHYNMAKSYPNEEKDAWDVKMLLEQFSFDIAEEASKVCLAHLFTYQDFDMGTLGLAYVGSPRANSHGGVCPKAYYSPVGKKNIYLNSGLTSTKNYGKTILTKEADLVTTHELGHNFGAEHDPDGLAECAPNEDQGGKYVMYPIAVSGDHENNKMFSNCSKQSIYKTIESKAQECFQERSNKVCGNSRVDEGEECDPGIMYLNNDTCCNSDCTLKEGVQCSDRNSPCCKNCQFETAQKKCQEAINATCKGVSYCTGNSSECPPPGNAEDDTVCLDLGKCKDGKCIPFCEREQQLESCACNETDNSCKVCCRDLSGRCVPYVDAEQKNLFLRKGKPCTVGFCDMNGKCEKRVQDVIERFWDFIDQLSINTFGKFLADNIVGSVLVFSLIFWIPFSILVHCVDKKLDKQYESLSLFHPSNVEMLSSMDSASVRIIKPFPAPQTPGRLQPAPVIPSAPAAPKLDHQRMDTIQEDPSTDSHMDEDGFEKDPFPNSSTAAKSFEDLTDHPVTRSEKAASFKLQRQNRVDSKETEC
MT1-MMP act inh: blockers of MT1-MMP proenzyme processing, primary screen, HT1080 RFP-PRO-GFP cells, GFP/RFP fluorescence; Matrix metalloproteinase-14 (Homo sapiens), P50281; GFP/RFP ratio fluorescence, overnight; percent of plate control window, DMSO zero; GFP/RFP ratio change, % at 20 µM; actives 0.061% (n = 360,000); AID 651647, 2012;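 active = GFP/RFP ratio change of at least 30% with cell ATP level not reduced by more than half and red fluorescence within 50% of control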
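Test system: HT1080 RFP-PRO-GFP cells; Benchmarks: DMSO and RFP-L50D-GFP cell wells; Timing: cells overnight before dosing, compound overnight, 37 °C, 5% CO2; Compound: one 20 µM compound dose with 1% DMSO; Read-out: GFP/RFP fluorescence ratio.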
ADAM10 inh: human ADAM10 inhibitors, primary screen, biochemical, QFRET, HTS | recombinant ADAM10, EDANS/DABCYL FRET peptide cleavage, 3 h | inhibition, % at 7 µM | actives 0.62% (n = 370,000);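 active = inhibition above a per-campaign cutoff equal to the mean of compounds falling between control-based bounds plus 3 SD, cut at about 20% in these data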;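 also: 0% = DMSO wells while the 100% control is not disclosed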
GRIN3A LBD mod: binders of NR3A ligand-binding domain, primary screen, biophysical, differential scanning fluorimetry, uHTS; Glutamate receptor ionotropic, NMDA 3A (GRIN3A) ligand-binding domain; NR3A LBD differential scanning fluorimetry, Tm shift; 0% = protein alone, 100% = glycine-bound protein; Tm shift relative to glycine control, % at 25 µM; actives 2.5% (n = 340,000); AID 1259313, 2017;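 active = melting temperature shift of at least 10% of the positive control shift, at one fixed dose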
SKN-1 block: suppressors of acrylamide-induced Pgst-4::GFP reporter in worms, primary screen, SKN-1 inhibitor project, whole organism, uHTS, GFP/RFP fluorescence ratio, strain VP596 | actives 0.49% (n = 360,000) | inhibition, % at 21.8 µM | C. elegans VP596 Pgst-4::GFP/RFP ratio, 24 h;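 active = interference check ratio from 0.5 to 1.5 plus GFP to RFP signal ratio inhibition reaching or exceeding a fixed threshold, cut at about 30% in these data, passing the limit was not always enough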
ADAM10 confirm: human ADAM10 inhibitors, confirmation, biochemical, QFRET, triplicate. shares compounds with ADAM10 inh. ADAM10 QFRET peptide cleavage, EDANS fluorescence. inhibition, % at 6.95 µM. actives 1% (n = 2,100);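 active = inhibition above about 20% chosen separately for each screening run, limit read from the data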;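 also: 0% = DMSO wells and 100% = marimastat wells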
ADAM17 counter: ADAM17 inhibitors, counter-screen for ADAM10 exosite inhibitor project, biochemical, QFRET, high throughput | ADAM17 QFRET peptide cleavage, EDANS fluorescence | shares compounds with ADAM10 inh | inhibition, % at 6.95 µM | actives 0.5% (n = 2,100);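 active = mean triplicate inhibition above the solvent-only control wells' mean plus 3 SD, cut at about 12% in these data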;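 also: 0% = DMSO wells and 100% = marimastat wells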
ADAM10 counter: ADAM10 inhibitors, counter-screen for ADAM17 exosite inhibitor project, biochemical, FRET, human ADAM10 | inhibition, % at 6.95 µM | shares compounds with ADAM17 inh | actives 47% (n = 2,900) | recombinant ADAM10, EDANS/DABCYL FRET peptide cleavage, 3 h | AID 743256, 2014;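 active = mean inhibition over the triplicate runs exceeds the activity threshold set in the earlier primary screen, cut at about 20% in these data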;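 also: 0% = DMSO wells and 100% = marimastat wells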
ADAM17 confirm: ADAM17 inhibitors, hit retest, confirmation, biochemical, QFRET peptide cleavage; shares compounds with ADAM17 inh; recombinant ADAM17, EDANS/DABCYL QFRET peptide cleavage; inhibition, % at 6.95 µM; actives 65% (n = 2,900); AID 743257, 2014;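 active = mean inhibition across replicates above the hit cutoff set in the primary screen, cut at about 8.5% in these data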;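 also: 0% = DMSO wells and 100% = marimastat wells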
An asterisk follows results filed as active; · = no result given; ! = not confirmed by another sample.

SMILES	MPTP inh	ADAM17 inh	MT1-MMP act inh	ADAM10 inh	GRIN3A LBD mod	SKN-1 block	ADAM10 confirm	ADAM17 counter	ADAM10 counter	ADAM17 confirm
O=S(=O)(/N=C(/Nc1ccc(Cl)c(S(=O)(=O)Nc2ccccc2Cl)c1)c1ccc(F)cc1)c1ccccc1	6	12*!	8	22*!	14*	7	7	2	36*	18*
CCN1C(=O)C(CC(=O)Nc2ccc(OC)cc2)N(CCc2ccccc2)C1=S (configuration not stated)	3	7	4	13	-1	-3	·	·	·	·
CC(C)c1ccc(Nc2nc(NCc3ccco3)nc(N3CCOCC3)n2)cc1	4	12*	-3	31*	-10	24	7	2	23*	13*
CC(OC(=O)C1=COCCO1)C(=O)Nc1ccc(Oc2ccccc2)cc1 (configuration not stated)	-2	-4	-1	-3	1	4	·	·	·	·
COc1ccc(C2=Nc3ccccc3NC(=O)C2N(C(=O)c2ccnc3ccccc23)c2ccccc2)cc1 (configuration not stated)	0	17*	3	33*	·	20	3	1	21*	15*
COc1cc(CC(=O)Nc2ccc(Cl)c(C(F)(F)F)c2)cc(OC)c1OC	27	3	5	7	-10	11	·	·	·	·
O=C(Cn1nnc(-c2ccccc2NC(=O)c2ccco2)n1)NC1CCCCC1	0	0	14	1	-14	10	·	·	·	·
COc1ccc(OCCN2CCC(C(=O)NC(c3ccccc3)c3ccc4ccccc4n3)CC2)cc1 (configuration not stated)	1	·	2	·	·	9	·	·	·	·
Nc1ncnc(Nc2cccc(C(F)(F)F)c2)n1	-1	-1	1	7	2	-11	·	·	·	·
COc1ccc(C(=O)OCC(=O)Nc2ccc(Cl)c(C(F)(F)F)c2)c(OC)c1OC	17	8.7*	-1	20*	4	11	3	1	23*	13*
COc1ccccc1C(=O)OCC(=O)Nc1ccc(OC(F)F)cc1	2	-1	-2	2	-7	6	·	·	·	·
COc1ccc(Nc2oc(COc3cccc(C)c3)nc2C#N)cc1	0	10*	6	30*	-9	8	4	1	21*	13*
CCOc1nc(NC(=O)NS(=O)(=O)Oc2ccccc2Cl)nc(-c2ccccc2)n1	-4	-4	1	4	-1	9	·	·	·	·
N#Cc1cc2ccccc2nc1SCC(=O)Nc1ccc(S(=O)(=O)N2CCCC2)cc1	-1	12*	-86	29*	0	-7	6	4	-6	2
CCOC(=O)N1CCN(C(=O)c2ccc(N(Cc3ccc(Cl)cc3)S(C)(=O)=O)cc2)CC1	0	2	-1	-4	1	-3	·	·	·	·
CC(=O)N1c2ccc(S(=O)(=O)N3CCC(C(=O)N4CCN(c5cc(Cl)ccc5C)CC4)CC3)cc2CC1C (configuration not stated)	0	18*	-2	23*	-1	7	7	1	30*	17*
O=C(NCC1CCN(Cc2ccccc2F)CC1)C1CCCN(c2ncnc3c2nc2n3CCCCC2)C1 (configuration not stated)	-2	2	-1	3	4	-1	·	·	·	·
COc1ccccc1-n1c(SCC(=O)Nc2ccc(Br)cc2)nc(O)cc1=O	3	8.7*	6	28*	-1	1	-1	0	2	7
O=c1c(O)c(-c2ccc(O)cc2)oc2cc(O)cc(O)c12	0	8.9*	-10	21*	13*	3	-2	0	-5	3
CCCCCCn1cc(CN2CC(N(C)CC)CS2(=O)=O)nn1 (configuration not stated)	0	-2	3	1	·	0	·	·	·	·
Cc1ccc(C(C(=O)NCc2ccccc2)N(C(=O)c2csnn2)C2CC2)cc1 (configuration not stated)	1	-2	-2	5	-1	7	·	·	·	·
Cc1nc(SCC(=O)N2CC(=O)Nc3ccccc32)nc(C)c1C	-3	1	0	-1	-1	-1	·	·	·	·
Clc1ccc(OCCCNCc2ccccc2)c(Br)c1	-1	-3	1	-1	-5	6	·	·	·	·
CCN(CC)S(=O)(=O)c1ccc(N2CCOCC2)c(NS(=O)(=O)c2cc(C(C)(C)C)ccc2C)c1	7	17*	-24	36*	0	10	3	1	31*	15*
Cc1cccc(COc2ccccc2C(=O)N(C)CC(=O)Nc2cccc(F)c2)c1	-2	11*	1	23*	-3	-23	-1	0	16	13*
O=C(COC(=O)c1ccco1)NCc1ccc2c(c1)OCO2	0	-9	1	-5	-3	1	·	·	·	·
COC(=O)CN1C(=S)N(Cc2ccccc2)C(=O)C1CC(=O)Nc1ccc(Br)cc1 (configuration not stated)	-21	12*	2	23*	18*	39*	4	1	27*	13*
O=C(O)C1CCCCN1C(=O)c1ccc(S(=O)(=O)N2CCCC2)cc1 (configuration not stated)	-1	3	3	-21	2	2	·	·	·	·
CCn1cc([N+](=O)[O-])c(C(=O)N2N=C(c3ccc(OC)cc3OC)CC2c2ccccc2O)n1 (configuration not stated)	3	3	7	8	-5	6	·	·	·	·
Cc1cccc(NC(=O)Cn2c(=O)n(CCc3c[nH]c4ccccc34)c(=O)c3cccnc32)c1	·	10*	·	20*	·	·	7	3	27*	17*
